Measurements published in ChEMBL document CHEMBL4138179, “Design, synthesis and cytotoxic activity of N-Modified oleanolic saponins bearing A glucosamine” (Eur J Med Chem, 2018).

Columns and labels:
HL-60 [1] = test: Cytotoxicity against human HL60 cells assessed as cell growth inhibition after 48 hrs by MTT assay; type: functional, cell-based; settings: HL-60, 48 h
Summary of the method: (§1)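 Cells from ATCC; HL-60 grown in IMDM, PC-3 in RPMI 1640, HT29 in DMEM, each with 10% FBS and penicillin/streptomycin, 37 °C, 5% CO2. Cells incubated without or with compound at the indicated concentrations and times. Mitochondrial MTT reduction read at 570 nm on a plate reader. IC50 given as mean ± SD of at least three independent experiments.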

PC-3 = test: Cytotoxicity against human PC3 cells assessed as cell growth inhibition after 48 hrs by MTT assay; type: functional, cell-based; settings: PC-3, 48 h; summary of the method: as §1
HT-29 = test: Cytotoxicity against human HT-29 cells assessed as cell growth inhibition after 48 hrs by MTT assay; type: functional, cell-based; settings: HT-29, 48 h; summary of the method: as §1
HL-60 [2] = test: Induction of mitochondrial membrane depolarization in human HL60 cells after 24 hrs by JC-1 staining based flow cytometry; type: functional, cell-based
Summary of the method: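 HL-60 cells exposed to a range of compound concentrations under the MTT culture conditions, untreated control included. After 1 day, cells stained with JC-1 (final 2 μM) at 37 °C for 30 min, then harvested. Flow cytometry gives the percentage loss of mitochondrial membrane potential.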

[3] = Drug uptake in human HL60 cells at 15 uM for 15 hrs by DBCO-488 probe based fluorescence confocal microscopy; type: ADME, cell-based; settings: hl-60, 15 h
Summary of the method: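 HL-60 cells treated with azido-bearing compound (15 μM, 15 h); DMSO-diluted control. Cells fixed in 99% alcohol, permeabilized with 0.1% Triton X-100 in PBS for 15 min, then washed. Copper-free labeling with DBCO-488 (2 μM) plus 0.5 mg/mL BSA in PBS for 6 h. RedDot2 nuclear and CellBrite Blue membrane counterstains; imaged by confocal fluorescence microscopy.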

SMILES: CCCCCCC(=O)N[C@H]1[C@H](O[C@H]2CC[C@]3(C)[C@H]4CC=C5[C@@H]6CC(C)(C)CC[C@]6(C(=O)O)CC[C@@]5(C)[C@]4(C)CC[C@H]3C2(C)C)O[C@H](CO)[C@@H](O)[C@@H]1O
- IC50 (HL-60 [1]): 2.85 µM
- IC50 (PC-3): > 30 µM
- IC50 (HT-29): > 30 µM
- Activity (HL-60 [2]): Dose-dependent effect

SMILES: CC1(C)CC[C@]2(C(=O)O)CC[C@]3(C)C(=CC[C@H]4C3(C)CC[C@H]3C(C)(C)[C@@H](O[C@@H]5O[C@H](CO)[C@@H](O)[C@H](O)[C@H]5NC(=O)CCc5cn(-c6cc7ccc(O)cc7oc6=O)nn5)CC[C@@]34C)[C@@H]2C1 (single isomer, unassigned)
- Drug uptake [3]: Active
